# Measurements reported in article PMC2606940 (The Journal of General Physiology, 2009).
# Positions count from the first letter of the chain named. Read-outs that look alike come from different tables or passages of the source.
# Experiments:
# CLC-0 E166L mutant = target: T1, CLC-0 E166L mutant (Torpedo marmorata, UniProt P21564, C212S/E166L); type: cell-based; conditions: for IC50: read-out: Apparent affinity (K1/2)
# T1 sequence (P21564 1-805 E166L/C212S): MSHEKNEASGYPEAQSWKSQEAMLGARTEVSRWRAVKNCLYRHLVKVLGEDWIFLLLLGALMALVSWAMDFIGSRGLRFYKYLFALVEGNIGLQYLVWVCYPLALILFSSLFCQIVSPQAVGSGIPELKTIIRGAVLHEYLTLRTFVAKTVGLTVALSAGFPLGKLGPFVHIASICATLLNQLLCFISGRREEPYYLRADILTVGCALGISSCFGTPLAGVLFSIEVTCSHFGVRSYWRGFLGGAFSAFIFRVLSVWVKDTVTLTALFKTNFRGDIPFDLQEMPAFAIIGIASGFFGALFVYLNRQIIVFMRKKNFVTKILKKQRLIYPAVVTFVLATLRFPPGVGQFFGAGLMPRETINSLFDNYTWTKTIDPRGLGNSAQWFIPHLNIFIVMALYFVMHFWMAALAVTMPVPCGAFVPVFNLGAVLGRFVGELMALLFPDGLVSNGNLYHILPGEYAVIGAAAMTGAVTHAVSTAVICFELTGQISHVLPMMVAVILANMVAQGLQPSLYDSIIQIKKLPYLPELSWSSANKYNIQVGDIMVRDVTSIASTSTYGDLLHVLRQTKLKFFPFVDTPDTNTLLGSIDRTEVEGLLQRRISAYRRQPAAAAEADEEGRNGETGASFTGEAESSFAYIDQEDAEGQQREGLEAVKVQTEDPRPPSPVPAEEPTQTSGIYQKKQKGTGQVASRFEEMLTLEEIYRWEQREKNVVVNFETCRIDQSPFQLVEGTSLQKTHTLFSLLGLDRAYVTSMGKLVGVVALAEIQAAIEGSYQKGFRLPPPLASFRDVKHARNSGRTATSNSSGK
# Summary of the method: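 CLC-0 mutants in the C212S background were transfected into HEK293 cells with lipofectamine and recorded 1–3 d later as excised inside-out patches. Both sides held 130 mM NaCl, 5 mM MgCl2, 10 mM HEPES and 1 mM EGTA, pH 7.4. CPA was perfused continuously onto the cytoplasmic face. Steady-state current over the last 10 ms was normalized to bracketing blocker-free controls and fitted to a Langmuir function for K1/2. Values are mean ± SEM of ~4–6 patches.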
# CLC-0 E166F mutant = target: T2, CLC-0 E166F mutant (Torpedo marmorata, UniProt P21564, C212S/E166F); type: cell-based; conditions: read-out: Apparent affinity (K1/2)
# T2 sequence (P21564 1-805 E166F/C212S): T1 sequence (P21564 1-805 E166L/C212S) with L166F
# Summary of the method: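 CLC-0 mutants (C212S background) were lipofectamine-transfected into HEK293 cells and recorded 1–3 d later from inside-out patches. Pipette and bath contained 130 mM NaCl, 5 MgCl2, 10 HEPES and 1 EGTA (pH 7.4). Test compound was perfused onto the cytoplasmic side. A +80 mV prepulse preceded steps to steady state. The last-10-ms current was normalized to bracketing blocker-free controls and fitted to a Langmuir function for K1/2.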
Structure (SMILES),"block of current (CLC-0 E166L mutant; 0.3 mM CPA, −160 mV) [%]",IC50 (CLC-0 E166L mutant; −40 mV) [µM],IC50 (CLC-0 E166L mutant; −60 mV) [µM],IC50 (CLC-0 E166L mutant; −80 mV) [µM],IC50 (CLC-0 E166L mutant; −100 mV) [µM],IC50 (CLC-0 E166L mutant; −120 mV) [µM],IC50 (CLC-0 E166L mutant; −140 mV) [µM],IC50 (CLC-0 E166L mutant; −160 mV) [µM],IC50 (CLC-0 E166F mutant; −40 mV) [µM],IC50 (CLC-0 E166F mutant; −60 mV) [µM],IC50 (CLC-0 E166F mutant; −80 mV) [µM],IC50 (CLC-0 E166F mutant; −100 mV) [µM],IC50 (CLC-0 E166F mutant; −120 mV) [µM],IC50 (CLC-0 E166F mutant; −140 mV) [µM],IC50 (CLC-0 E166F mutant; −160 mV) [µM]
"O=C(O)COc1ccc(Cl)cc1 [CPA, p-chlorophenoxy acetate]",~60,4640 ± 190,2610 ± 80,1460 ± 30,800 ± 20,470 ± 10,280 ± 10,180 ± 10,5120 ± 1720,2060 ± 300,730 ± 90,350 ± 30,170 ± 20,93 ± 12,47 ± 7
CCCCCCCC(=O)O [octanoate],–,342 ± 53,192 ± 22,106 ± 10,57 ± 5,32 ± 3,18 ± 2,11 ± 1,3090 ± 560,1630 ± 160,803 ± 50,455 ± 15,254 ± 7,150 ± 4,91 ± 1
